Measurements as given in PubChem BioAssay.
Calls of active or inactive are those of the source.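 The calls were made as follows, unless noted: active = viability at or below 10% of carrier control in both of two separate runs; inconclusive = viability at or below 10% in only one of the two runs; inactive = the rest.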

Tests used:
[1] = reduced viability of SK-BR-3 breast cancer cells – cell-based, 24 h, human, pilot screen (AID 572); details: SK-BR-3 viability, CellTiter-Glo luminescence, at 10 µM, stronger effect = lower value;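 also: compound exposure lasted between 18 and 24 h rather than exactly 24 h; 100% = carrier-treated control wells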
[2] = HUVEC growth inhibition – cell-based, human, primary screen (AID 575;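 active = viability at or below 30% in both replicate assays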;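 also: 100% = median of untreated cell wells with 0.1% DMSO on each plate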); details: HUVEC proliferation, CellTiter-Glo luminescence, 72 h; at 10 µM; stronger effect = lower value
Method in brief: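 Material: primary human umbilical vein endothelial cells / Schedule: 72 h exposure, 37 °C, 5% CO2, 30 min RT equilibration / Signal: ATP-based CellTiter-Glo luminescent read / Read-out basis: percent of median DMSO-control luminescence / Control set: 32 DMSO-only cell-control wells (high), 32 MePR drug-control wells (low) per plate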

[3] = H69AR cell proliferation blockers – human, duplicate replicates, primary screen (AID 580;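 active = viability at or under a set limit in both replicates, limit being median viability minus 3 SD, cut at about 48% in these data, passing the limit was not always enough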;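 also: 100% = mean luminescence of untreated wells and 0% = no signal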); details: H69AR lung tumor cells viability, ATP luminescence, 72 h; at 10 µM; stronger effect = lower value
[4] = MRP1 drug-resistance reversers in H69AR cells – cell-based, doxorubicin co-treatment, pilot screen (AID 601;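 active = viability loss from added drug above about 55%, and viability with drug at most 40%, in both replicates, limit read from the data, passing the limit was not always enough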); details: CellTiter-Glo, 72 h, at 10 µM; for differential viability (reversal): stronger effect = higher value
[5] = yeast transport mutant growth inhibition pilot in 384-well plates, post-Golgi transport modulator project (AID 636; in the data active = inhibition above about 31%); details: absorbance 615 nm, about 18 h, stronger effect = higher value
[6] = growth suppression of yeast trafficking mutant, preliminary HTS, modulators of trafficking downstream of Golgi apparatus project, 1536-format plate, OD 615 nm (AID 637; in the data active = inhibition above about 30%); details: yeast transport mutant growth, absorbance 615 nm, 18 h; stronger effect = higher value
[7] = H69AR cells + 2 uM doxorubicin, measured here: viability with 2 uM doxorubicin, stronger effect = lower value
[8] = H69AR cells, compound alone cytotoxicity

Row | SMILES | viability [1] | viability [2] | viability [3] | differential viability (reversal) ([4]; H69AR cells + 2 uM doxorubicin) | viability [4, 7] | viability [4, 8] | inhibition [5] | inhibition [6]
1 | CN/C=C1\C(=O)C(C)(C)Oc2ccc3ccc(=O)oc3c21 | 112% (inactive) | 91.5% (inactive) | 87.9% (inactive) | 0.24% (inactive) | 87.7% | 87.9% | -6.53% (inactive) | 0.18% (inactive)
2 | COc1ccccc1N1CCN(C(=O)c2cc(-c3ccc(Cl)c(Cl)c3)on2)CC1 | 122% (inactive) | 70.4% (inactive) | 57.9% (inactive) | -6.66% (inactive) | 64.5% | 57.9% | -4.13% (inactive) | -1.82% (inactive)
3 | CSc1nnc(-c2cnccn2)n1Cc1ccccc1 | 96% (inactive) | 92.5% (inactive) | 102% (inactive) | 6.43% (inactive) | 95.7% | 102% | -2.88% (inactive) | 0.73% (inactive)
4 | CNC(=O)c1ccc2nc(NC(C)=O)sc2c1 | 110% (inactive) | 102% (inactive) | 99.9% (inactive) | 9.57% (inactive) | 90.4% | 99.9% | -7.2% (inactive) | -0.36% (inactive)
5 | CC(CN1c2ccccc2Sc2ccccc21)N(C)C (stereo not drawn) | 88% (inactive) | 62.9% (inactive) | 92.2% (inactive) | 4.55% (inactive) | 87.7% | 92.2% | -2.73% (inactive) | -1.67% (inactive)
6 | O=C1c2ccccc2NC2CCCCCN12 (stereo not drawn) | 108% (inactive) | 92.9% (inactive) | 100% (inactive) | 10.3% (inactive) | 89.8% | 100% | -2.34% (inactive) | 1.48% (inactive)
7 | COC(=O)CNc1nc(C2CC2)nc2c1nnn2Cc1ccccc1Cl | 89% (inactive) | 84.9% (inactive) | 94.7% (inactive) | -2.29% (inactive) | 97% | 94.7% | -9.04% (inactive) | 1.13% (inactive)
8 | Cc1nc2sccn2c(=O)c1CCN1CCC(=C(c2ccc(F)cc2)c2ccc(F)cc2)CC1 | 111% (inactive) | 11.5% (active) | 85.7% (inactive) | -2.19% (inactive) | 87.8% | 85.7% | 1.04% (inactive) | 6.17% (inactive)
9 | COCC(=O)n1nc(NCc2ccc(OC)cc2)nc1NCc1ccc(OC)cc1 | 116% (inactive) | 105% (inactive) | 99.8% (inactive) | 9.29% (inactive) | 90.5% | 99.8% | 53.3% (active) | 28.6% (inactive)
10 | Cc1ccc(O)c(-c2cc(C(=O)Nc3ccc(S(=O)(=O)N4CC(C)OC(C)C4)cc3)[nH]n2)c1 (stereo not drawn) | 92% (inactive) | 56.7% (inactive) | 34.8% (active) | -8.67% (inactive) | 43.5% | 34.8% | -11.1% (inactive) | -1.59% (inactive)
11 | Cc1nnc(NC(=O)CCC(=O)N2CCC(C)CC2)s1 | 86% (inactive) | 105% (inactive) | 90.8% (inactive) | 1.93% (inactive) | 88.9% | 90.8% | -3.01% (inactive) | 1.64% (inactive)
12 | Nc1ccc(S(=O)(=O)c2cccc(N)c2)cc1 | 62% (inactive) | 100% (inactive) | 96.2% (inactive) | 11.8% (inactive) | 84.4% | 96.2% | -9.18% (inactive) | 1.64% (inactive)
13 | CCCc1ccccc1OCCNC(C)=O | 103% (inactive) | 99.5% (inactive) | 102% (inactive) | 11.2% (inactive) | 90.4% | 102% | -3.87% (inactive) | 0% (inactive)
14 | NC(N)=Nc1nc(CSCC/C(N)=N/S(N)(=O)=O)cs1 | 89% (inactive) | 98.5% (inactive) | 95.8% (inactive) | -8.47% (inactive) | 104% | 95.8% | 3.9% (inactive) | 5.33% (inactive)
15 | COc1cc2c(cc1OC)C(/C(C#N)=N\O)=NC(C)(C)C2 | 86% (inactive) | 107% (inactive) | 100% (inactive) | 8.75% (inactive) | 91.6% | 100% | -8.77% (inactive) | 2% (inactive)
16 | CN(C)c1nc(Oc2ccc(N)cc2)nc(N(C)C)n1 | 97% (inactive) | 86.2% (inactive) | 90.1% (inactive) | -6.47% (inactive) | 96.6% | 90.1% | -7.73% (inactive) | -2% (inactive)
17 | O=S(=O)(NCc1ccc(Cl)cc1)c1cnc[nH]1 | 103% (inactive) | 98.1% (inactive) | 106% (inactive) | 23.5% (inactive) | 82.7% | 106% | -6.36% (inactive) | -4.59% (inactive)
18 | COc1ccc(S(=O)(=O)Nc2cccc(C)n2)c2ccccc12 | 94% (inactive) | 109% (inactive) | 100% (inactive) | 13.8% (inactive) | 86.2% | 100% | -2.08% (inactive) | 4.43% (inactive)

Row | SMILES | viability [1] | viability [2] | viability [3] | differential viability (reversal) ([4]; H69AR cells + 2 uM doxorubicin) | viability [4, 7] | viability [4, 8] | inhibition [5] | inhibition [6]
19 | COc1ccc(-c2nc(C)sc2CC(=O)O)cc1 | 100% (inactive) | 103% (inactive) | 95.8% (inactive) | 2.46% (inactive) | 93.3% | 95.8% | -2.21% (inactive) | 1.31% (inactive)
20 | CSc1oc(-c2ccccc2)nc1S(=O)(=O)c1ccc(F)cc1 | 92% (inactive) | 73.2% (inactive) | 82.6% (inactive) | 0.495% (inactive) | 82.1% | 82.6% | -6.3% (inactive) | -1.61% (inactive)
21 | O=C(NCC1CCCO1)c1cc(-c2ccncc2)nc2ccc(S(=O)(=O)N3CCOCC3)cc12 (stereo not drawn) | 106% (inactive) | 111% (inactive) | 95.8% (inactive) | 8.86% (inactive) | 87% | 95.8% | -7.87% (inactive) | 4.18% (inactive)
22 | O=C(CSc1nccn1Cc1ccccc1)Nc1nccs1 | 90% (inactive) | 98.6% (inactive) | 108% (inactive) | 6.88% (inactive) | 101% | 108% | -0.26% (inactive) | 1.48% (inactive)
23 | COc1ccc2c(c1)C1(Nc3ccccc3-c3nc4ccccc4n31)C(=O)N2 (stereo not drawn) | 88% (inactive) | 57.2% (inactive) | 82.3% (inactive) | -3.61% (inactive) | 85.9% | 82.3% | -8.49% (inactive) | 4.19% (inactive)
24 | O=C(NCCN1CCOCC1)C1CCC(=O)N1Cc1ccccc1Cl (stereo not drawn) | 148% (inactive) | 96.4% (inactive) | 90% (inactive) | 3.78% (inactive) | 86.3% | 90% | -1.43% (inactive) | -1.48% (inactive)
25 | CCOC(=O)c1ccc(NC(=O)N2CCN(Cc3cccc(F)c3)CC2)cc1 | 91% (inactive) | 105% (inactive) | 84.4% (inactive) | -9.16% (inactive) | 93.6% | 84.4% | -5.21% (inactive) | 0.91% (inactive)
26 | Cc1occc1C(=O)Nc1nnc(C2CCCCC2)s1 | 109% (inactive) | 93.1% (inactive) | 93.7% (inactive) | 14.1% (inactive) | 79.6% | 93.7% | -2.74% (inactive) | 10.7% (inactive)
27 | O=C(c1cnn2c(C(F)F)cc(-c3ccccc3)nc12)N1CCN2CCCC2C1 (stereo not drawn) | 103% (inactive) | 103% (inactive) | 79.1% (inactive) | -1.71% (inactive) | 80.8% | 79.1% | -4.79% (inactive) | 1.82% (inactive)
28 | Cc1ccc(Cn2nnnc2CN2CCC(O)(c3ccccc3F)CC2)cc1 | 62% (inactive) | 92.6% (inactive) | 83.1% (inactive) | -2.32% (inactive) | 85.4% | 83.1% | -8.36% (inactive) | -0.65% (inactive)
29 | CC(=O)/C(C[N+]1(C)CCCCC1)=N\O | 107% (inactive) | 103% (inactive) | 105% (inactive) | 18.9% (inactive) | 85.6% | 105% | -6.13% (inactive) | 0.55% (inactive)
30 | Cc1ccc(-n2ncc3c(=O)n(CC(=O)N4CCCc5ccccc54)cnc32)cc1C | 82% (inactive) | 60.5% (inactive) | 90.8% (inactive) | -10% (inactive) | 101% | 90.8% | 6.08% (inactive) | -2.73% (inactive)
31 | O=C(CSc1nc(N2CCCCC2)nc(N2CCCCC2)n1)Nc1nccs1 | 123% (inactive) | 85.4% (inactive) | 77.3% (inactive) | 4.8% (inactive) | 72.5% | 77.3% | -2.21% (inactive) | -7.21% (inactive)
32 | CCOC(=O)N1CCN(C(=O)COc2cc(=O)n(C)c3ccccc23)CC1 | 98% (inactive) | 98.2% (inactive) | 98.2% (inactive) | 16.7% (inactive) | 81.5% | 98.2% | 0.91% (inactive) | 15.9% (inactive)
33 | COc1ccc(C2c3c(oc4ccccc4c3=O)C(=O)N2Cc2ccncc2)cc1OC (stereo not drawn) | 91% (inactive) | 96.7% (inactive) | 93.7% (inactive) | -2.17% (inactive) | 95.8% | 93.7% | -7.84% (inactive) | 0.18% (inactive)
34 | Cc1ccc(-c2nnc(SCC(=O)N3c4ccccc4NC(=O)C3(C)C)n2N)cc1 | 65% (inactive) | 105% (inactive) | 98% (inactive) | 6.49% (inactive) | 91.5% | 98% | -3.38% (inactive) | 0.36% (inactive)
35 | CC(=O)O[C@H]1C[C@@H]2CC[C@@H]3[C@H](CC[C@@]4(C)[C@H]3C[C@H]([N+]3(C)CCCCC3)[C@@H]4OC(C)=O)[C@@]2(C)C[C@@H]1[N+]1(C)CCCCC1 | 111% (inactive) | 88.4% (inactive) | 94.5% (inactive) | -4.76% (inactive) | 99.3% | 94.5% | 1.04% (inactive) | 12.7% (inactive)
36 | CCOC(=O)c1ccc(NC(=O)CSC2=NC(=O)C(CC)C(=O)N2)cc1 (stereo not drawn) | 94% (inactive) | 65.8% (inactive) | 105% (inactive) | 22.1% (inactive) | 83.3% | 105% | 0.78% (inactive) | -2.3% (inactive)
